Sampled rows, rich in hits. Any-hit rate of the full collection: about 6.4%.
GRIN3A LBD mod: NR3A (human) ligand-binding domain modulation. NR3A LBD differential scanning fluorimetry, Tm shift; 0% = protein alone, 100% = glycine-bound protein. Tm shift relative to glycine control, % at 25 µM. 340,000 tested, 2.5% active. AID 1259313;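 active = melting temperature shift of at least 10% of the positive control shift, at one fixed dose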
EBV gp42 inh: EBV gp42 inhibition. Q1HVG2. Fluorescence polarization binding assay, mP read-out. inhibition, % (tested at 21.74 µM). 220,000 tested, 0.42% active; in the data active = inhibition above about 50%
Target sequence (Q1HVG2 whole entry, looked up): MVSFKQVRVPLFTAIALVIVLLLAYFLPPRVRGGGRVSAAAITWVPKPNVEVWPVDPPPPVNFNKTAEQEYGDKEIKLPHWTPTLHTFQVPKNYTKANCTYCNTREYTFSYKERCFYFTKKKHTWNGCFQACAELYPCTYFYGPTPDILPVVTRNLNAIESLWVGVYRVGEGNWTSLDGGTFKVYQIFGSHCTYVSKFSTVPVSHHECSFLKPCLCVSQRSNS
WT yeast gro inh: growth inhibition of WT yeast, mitochondrial fusion screen. inhibition, % at 10 µM. 190,000 tested, 2.1% active. AID 1362. mitochondrial fusion phenotypic screen, WT strain; in the data active = inhibition above about 58%; tested in S. cerevisiae
CHOP inh: CHOP inhibition in unfolded protein response; CHO-K1 CHOP-promoter luciferase, tunicamycin-induced, 15-18 h; inhibition, % at 10 µM; 220,000 tested, 3.8% active;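 active = compounds that reduced the stress-induced luciferase reporter signal by more than about 70% of percent inhibition, limit read from the data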
MPTP inh: permeability transition pore inhibition | isolated mouse mitochondria, Ca2+ swelling absorbance, 30 min | inhibition, % at 10 µM | 360,000 tested, 1.4% active | AID 602449;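 active = inhibition of 50% or more, scaled per plate between neutral and stimulator controls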
TbMetRS inhib: Trypanosoma brucei MetRS inhibition | purified T. brucei MetRS, ATP depletion, Kinase-Glo luminescence | 360,000 tested, 0.4% active | AID 624268 | inhibition, % at 11.9 µM;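 active = inhibition above a per-plate cutoff of the control wells' mean inhibition plus 3 SD, cut at about 5.5% in these data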
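Dosing: 11.9 µM single point; system: parasite MetRS enzyme; technique: luminescence of leftover ATP; times: 15 min enzyme-compound preincubation, 2 h reaction, 10 min detection, 25 °C; replicates: each compound tested once; read-out basis: percent inhibition relative to median high and low control wells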
TbMetRS confirm: Trypanosoma brucei MetRS inhibition confirmed | shares compounds with TbMetRS inhib | T. brucei MetRS enzyme, luminescence (ATP depletion) | inhibition, % at 11.9 µM | 1,400 tested, 93% active | AID 624412; in the data active = inhibition above about 7%
Jurkat tox: counter-screen for T. brucei MetRS inhibitors: Jurkat cell cytotoxicity. shares compounds with TbMetRS inhib. Jurkat cells viability, ATP luminescence. inhibition, % at 8.3 µM. 1,400 tested, 12% active. AID 624413; in the data active = inhibition above about 15%
TbMetRS FP orth: orthogonal test for Trypanosoma brucei MetRS inhibitors; shares compounds with TbMetRS inhib; 1,400 tested, 44% active; purified T. brucei MetRS, fluorescence polarization; AID 651607; inhibition, % at 11.9 µM; in the data active = inhibition above about 17%
A number is an active result; – = inactive; · = not tested or not shown.

SMILES	GRIN3A LBD mod	EBV gp42 inh	WT yeast gro inh	CHOP inh	MPTP inh	TbMetRS inhib	TbMetRS confirm	Jurkat tox	TbMetRS FP orth
Nc1nc2ccccc2n1CCOc1ccc(Cl)cc1	–	·	·	·	–	26	45	–	22
COc1cccc(CN2CCCC(C(=O)Nc3ccc(-c4cscn4)cc3)C2)c1 (stereo not drawn)	–	·	·	·	–	7.4	28	–	–
O=C(c1ccncc1)c1ccc(N2CCN(C3CC(=O)N(Cc4ccccc4)C3=O)CC2)cc1 (stereo not drawn)	–	–	–	–	–	15.1	27.7	–	–
O=C(CCCSc1ccc(Cl)cc1)Nc1ccccc1O	–	·	·	·	–	18	38	–	24
Cc1ccc(C(=O)Nc2ccc(S(=O)(=O)O)c3cc(S(=O)(=O)O)cc(S(=O)(=O)O)c23)cc1NC(=O)c1cccc(NC(=O)Nc2cccc(C(=O)Nc3cc(C(=O)Nc4ccc(S(=O)(=O)O)c5cc(S(=O)(=O)O)cc(S(=O)(=O)O)c45)ccc3C)c2)c1	·	·	·	–	·	·	·	·	·
COc1ccc2c(CC(=O)OCC(=O)Nc3ccc(C)cc3)coc2c1	–	·	·	·	–	9.8	25	–	–
CCc1nnc(NC(=O)c2ccc(Cl)nc2)s1	–	–	–	–	–	–	·	·	·
Cc1cccc(NC(=O)CCC(=O)N/N=C/c2ccc(O)cc2O)c1	–	·	·	·	–	53.8	80.6	–	46.2
COC(=O)C1=C(C(=O)OC)[C@@H]2N(Cc3ccccc3)c3ccccc3[C@@]23C[C@@H](C(=O)OC)N(C(=O)c2ccc(Br)cc2)C3=N1	–	·	·	·	–	–	·	·	·
Nc1nc2ccccc2n1CCOc1ccc(Br)cc1	–	·	·	·	–	37	51	19	34
c1ccc2cc3[nH]c(CN4CCOCC4)nc3cc2c1	–	–	–	–	–	6.6	13	–	–
COc1cc2nc(Nc3cccc(F)c3)nc(N)c2cc1OC	17	·	·	·	–	9.1	29	–	25
CC(NC(=O)c1cc(S(=O)(=O)N(C)C)ccc1Cl)C1CC2CCC1C2 (stereo not drawn)	–	·	·	·	–	–	·	·	·
C[C@H](NC(=O)C(c1ccccc1)c1ccccc1)c1ccccc1	–	·	·	·	–	–	·	·	·
O=c1c2nnn(-c3ccc(Cl)cc3)c2ncn1Cc1ccccn1	–	–	–	–	–	–	·	·	·
COc1cccc(-c2nc(N3CCN(C)CC3)c3ccccc3n2)c1O	–	–	·	–	–	–	·	·	·
O=C(NNC(=O)c1cc(-c2ccncc2)nc2ccccc12)Nc1ccc(F)cc1	–	·	·	·	–	20	39	–	19
Cc1ccc2c(C(=O)CN3CCC4(CC3)OCCO4)c(C)[nH]c2c1	–	–	–	–	–	–	·	·	·
CC(C)(C)c1ccc(C(CC(=O)O)NC(=O)Cc2ccccc2)cc1 (stereo not drawn)	–	·	·	·	–	–	·	·	·
O=C(NCCc1nc2ccccc2[nH]1)/C(=C/c1ccc2c(c1)OCO2)NC(=O)c1ccccc1	–	–	–	–	–	6.4	9.6	–	–
C(=C/c1nccc2c1[nH]c1ccccc12)/c1ccc2c(c1)OCO2	13	–	–	–	–	5.9	–	42	91
Clc1ccc(-c2nnc(SCc3nc4ccccc4[nH]3)o2)c(Cl)c1	–	–	–	–	–	77.6	101.0	–	90.2
O=C(CNc1ccc(C(F)(F)F)cc1)Nc1cccc(S(=O)(=O)N2CCCC2)c1	–	·	·	·	–	–	·	·	·
COc1ccccc1-c1cnc(C(O)c2cccc(CN3CCCCC3)c2)[nH]1 (stereo not drawn)	·	·	·	·	–	–	·	·	·
Cc1ccc(C2=NS(=O)(=O)N(C)C(C(=O)Nc3cc(C)n(CC(=O)N4CCC(C)CC4)n3)=C2)cc1	–	·	·	·	–	–	·	·	·
Nc1ccc(Br)c2c1C(=O)c1ccccc1C2=O	–	–	–	–	·	·	·	·	·
CC(OC(=O)Cc1ccc(Cl)cc1)C(=O)NCCC1=CCCCC1 (stereo not drawn)	–	–	–	–	–	–	·	·	·
O=C1c2ccccc2C(=O)N1CCCCON1C(=O)c2ccccc2C1=O	–	–	–	–	–	–	·	·	·

Screens deposited in PubChem BioAssay by several laboratories.
